Experimental data as given in ChEMBL document CHEMBL1121789, “Some analogues of luteinizing hormone-releasing hormone with substituents in position 10” (1981).
Square brackets hold non-standard residues; d marks the D form. Peptide text beside a SMILES is read from it. * marks the point of attachment. pGlu = O=C1CC[C@@H](C(=O)O)N1; X1 = O=C(NN*)C(F)(F)F; X5 = N/C(S)=N\N*; X2 = CC(=O)NN*; X3 = CN(N)*; X4 = O=CNN*

Experiments:
Rattus norvegicus [1] = organism: Rattus norvegicus; assay: In vitro FSH-release potency of compound was measured in rat hemipituitaries by taking LH-RH as standard; format: functional
How it was run: (§1)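 Rat hemipituitaries incubated in vitro with each analogue, usually at two dose levels in a 2 × 2 (four-point) design against an LH-RH standard. Media sampled 6 h later and assayed for LH and FSH by radioimmunoassay. Potency expressed relative to the standard, with 95% confidence limits.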

Rattus norvegicus [2] = organism: Rattus norvegicus; assay: In vitro LH-release potency of compound was measured in rat hemipituitaries by taking LH-RH as standard; format: functional; how it was run: as §1

Compound | Potency (Rattus norvegicus [1]) | Potency (Rattus norvegicus [2])
CC(=O)NNC(=O)[C@@H]1CCCN1C(=O)[C@H](CCCN=C(N)N)NC(=O)[C@H](CC(C)C)NC(=O)CNC(=O)[C@H](Cc1ccc(O)cc1)NC(=O)[C@H](CO)NC(=O)[C@H](Cc1c[nH]c2ccccc12)NC(=O)[C@H](Cc1c[nH]cn1)NC(=O)[C@@H]1CCC(=O)N1 ([pGlu]HWSYGLRP-X2) | 0.6 | 1.2
CC(C)C[C@H](NC(=O)CNC(=O)[C@H](Cc1ccc(O)cc1)NC(=O)[C@H](CO)NC(=O)[C@H](Cc1c[nH]c2ccccc12)NC(=O)[C@H](Cc1c[nH]cn1)NC(=O)[C@@H]1CCC(=O)N1)C(=O)N[C@@H](CCCN=C(N)N)C(=O)N1CCC[C@H]1C(=O)N(C)N ([pGlu]HWSYGLRP-X3) | 11 | 17
CC(C)C[C@H](NC(=O)CNC(=O)[C@H](Cc1ccc(O)cc1)NC(=O)[C@H](CO)NC(=O)[C@H](Cc1c[nH]c2ccccc12)NC(=O)[C@H](Cc1c[nH]cn1)NC(=O)[C@@H]1CCC(=O)N1)C(=O)N[C@@H](CCCN=C(N)N)C(=O)N1CCC[C@H]1C(=O)NNC=O ([pGlu]HWSYGLRP-X4) | 10 | 15.3
CC(C)C[C@H](NC(=O)CNC(=O)[C@H](Cc1ccc(O)cc1)NC(=O)[C@H](CO)NC(=O)[C@H](Cc1c[nH]c2ccccc12)NC(=O)[C@H](Cc1c[nH]cn1)NC(=O)[C@@H]1CCC(=O)N1)C(=O)N[C@@H](CCCN=C(N)N)C(=O)N1CCC[C@H]1C(=O)N/N=C(\N)S ([pGlu]HWSYGLRP-X5) | 4.6 | 6.5
CC(C)C[C@H](NC(=O)CNC(=O)[C@H](Cc1ccc(O)cc1)NC(=O)[C@H](CO)NC(=O)[C@H](Cc1c[nH]c2ccccc12)NC(=O)[C@H](Cc1cnc[nH]1)NC(=O)[C@@H]1CCC(=O)N1)C(=O)N[C@@H](CCCNC(=N)N)C(=O)N1CCC[C@H]1C(=O)NCC(N)=O [GONADORELIN] | 100 | 100
CC(C)C[C@H](NC(=O)CNC(=O)[C@H](Cc1ccc(O)cc1)NC(=O)[C@H](CO)NC(=O)[C@H](Cc1c[nH]c2ccccc12)NC(=O)[C@H](Cc1c[nH]cn1)NC(=O)[C@@H]1CCC(=O)N1)C(=O)N[C@@H](CCCN=C(N)N)C(=O)N1CCC[C@H]1C(=O)NNC(=O)C(F)(F)F ([pGlu]HWSYGLRP-X1) | 0.9 | 1
